From ChEMBL document CHEMBL1150966, “New iridoids from the medicinal plant Barleria prionitis with potent activity against respiratory syncytial virus” (J Nat Prod, 1998) come the findings set out here.

Data set [1] has as its system Respiratory syncytial virus. In words: Antiviral activity against respiratory syncytial virus A2 in human Hep2 cells assessed as inhibition of virus-induced cytopathic effect. The data set is classed as functional, organism-based. To be noted: HEp-2. The method in brief:
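Cell-based viral cytopathic effect (CPE) assay with RSV strain A2 in Hep-2 cells. Antiviral activity is expressed in µg/mL as the 50% effective concentration (EC50).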
(Damage to the host cells serves as the signal in cytopathic effect assays.)

A short description of data set [2]: Cytotoxicity against human Hep2 cells. The data set is classed as cell-based, HEp-2. To be noted: for IC50: Homo sapiens, HEp-2. The gist of the method: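 Cytotoxicity to Hep-2 cells was measured under the same conditions as the viral CPE assay. It is reported in µg/mL as the 50% inhibitory concentration (IC50).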
Data set [3] is described as follows: Selectivity index, ratio of IC50 for human Hep2 cells to EC50 for respiratory syncytial virus A2. Type of data set: toxicity, cell-based, HEp-2. To be noted: for selectivity ratio: Hep2 cells, read-out: Ratio IC50/EC50. The gist of the method:
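The selectivity index is IC50/EC50. The IC50 is for Hep-2 cytotoxicity and the EC50 is for RSV A2 CPE inhibition, both in µg/mL from the same CPE assay conditions.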

≈ marks a conversion by molar mass, not a printed value. Calls of active or inactive are those of the source. The rule behind the calls is not given here.

Take `COC(=O)C1=CO[C@@H](O[C@@H]2O[C@H](CO)[C@@H](O)[C@H](O)[C@H]2O)[C@H]2[C@@H]1[C@H](O)C[C@]2(C)OC(C)=O` [BARLERIN]: the outcome in data set [1] was inactive. Also, the Activity result in data set [2] (human, hep-2) is reported as “Not Active”; in data set [3] (hep-2) it was “Not Active”.

As a reminder, the IC50 is the concentration needed to halve the response being measured. In the case of `C[C@@H]1O[C@@H](O[C@@H]2[C@@H](O)[C@H](OCCc3ccc(O)c(O)c3)O[C@H](CO)[C@H]2OC(=O)/C=C/c2ccc(O)c(O)c2)[C@H](O)[C@H](O)[C@H]1O` [ACETOSIDE], in data set [2], the half-inhibitory concentration (IC50) was found to be 76.9 µg/mL (≈ 123 µM). Besides, the selectivity ratio in data set [3] came out at 85.4.

For orientation: EC50 means the concentration needed to bring the measured effect to its halfway point. In the case of `COC(=O)C1=CO[C@@H](O[C@@H]2O[C@H](CO)[C@@H](O)[C@H](O)[C@H]2O)[C@H]2[C@@H]1[C@H](OC(=O)/C=C\c1ccc(O)cc1)C[C@]2(C)OC(C)=O`, the half-maximal effective concentration (EC50) in data set [1] was determined as 2.46 µg/mL (≈ 4.14 µM). In data set [2], this compound had a half-inhibitory concentration (IC50) of 42 µg/mL (≈ 70.6 µM). In addition, the selectivity ratio in data set [3] turned out to be 17.

Take `COC(=O)C1=CO[C@@H](O[C@@H]2O[C@H](CO)[C@@H](O)[C@H](O)[C@H]2O)[C@H]2[C@@H]1[C@H](OC(=O)/C=C/c1ccc(O)cc1)C[C@]2(C)OC(C)=O`: in data set [1], the 50% effective concentration (EC50) is 2.46 µg/mL (≈ 4.14 µM). In data set [2], this compound had a 50% inhibitory concentration (IC50) of 42 µg/mL (≈ 70.6 µM). The selectivity ratio in data set [3] came to 17.
